Laboratory results as given in ChEMBL document CHEMBL3862017, “Synthesis and evaluation of the structural elements in alkylated tetrahydroisoquinolines for binding to CNS receptors” (Bioorg Med Chem, 2016).
pKi: −log10 of the molar value.

Tests used:
[1] = target: D(2) dopamine receptor (Homo sapiens) (UniProt P14416); experiment: Displacement of [3H]-N-methylspiperone from human dopamine D2 receptor by liquid scintillation counting method; parameters: concentration or dose not given beside the values; conditions: concentration not given here
Chain of D(2) dopamine receptor (Homo sapiens) (P14416 whole entry): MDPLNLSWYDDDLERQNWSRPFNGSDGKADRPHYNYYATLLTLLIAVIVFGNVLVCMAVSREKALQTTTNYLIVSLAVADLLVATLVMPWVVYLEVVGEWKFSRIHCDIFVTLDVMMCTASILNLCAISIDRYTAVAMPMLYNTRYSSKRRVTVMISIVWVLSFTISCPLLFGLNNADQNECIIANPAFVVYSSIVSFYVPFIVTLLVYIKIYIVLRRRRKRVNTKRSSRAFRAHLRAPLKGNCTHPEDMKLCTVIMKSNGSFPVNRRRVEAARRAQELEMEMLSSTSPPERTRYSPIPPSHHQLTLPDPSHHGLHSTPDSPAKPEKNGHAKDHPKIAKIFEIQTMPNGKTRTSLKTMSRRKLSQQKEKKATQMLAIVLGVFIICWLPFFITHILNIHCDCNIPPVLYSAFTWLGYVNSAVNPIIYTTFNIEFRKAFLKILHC
Procedure, shortened: (§1)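 Binding assays run by the NIMH Psychoactive Drug Screening Program (PDSP) using its previously reported methods and radioligands. Affinity is given as Ki.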

[2] = target: T1, D(4) dopamine receptor (Rattus norvegicus, UniProt P30729)
T1 sequence (P30729 whole entry): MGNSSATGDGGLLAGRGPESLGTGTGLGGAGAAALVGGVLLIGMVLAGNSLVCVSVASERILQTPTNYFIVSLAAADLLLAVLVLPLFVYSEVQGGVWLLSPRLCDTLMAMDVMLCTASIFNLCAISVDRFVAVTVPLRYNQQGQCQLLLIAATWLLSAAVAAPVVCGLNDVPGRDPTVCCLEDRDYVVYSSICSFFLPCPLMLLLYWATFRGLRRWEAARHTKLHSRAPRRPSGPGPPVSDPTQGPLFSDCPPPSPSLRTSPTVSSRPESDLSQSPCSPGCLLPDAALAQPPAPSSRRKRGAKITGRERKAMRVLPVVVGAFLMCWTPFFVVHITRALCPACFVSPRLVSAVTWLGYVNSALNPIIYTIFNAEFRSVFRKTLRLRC

[3] = target: T2, 5-hydroxytryptamine receptor 1A (Homo sapiens) (UniProt P08908); experiment: Displacement of [3H]-8-OH-DPAT from human 5-HT1A receptor by liquid scintillation counting method; conditions: concentration not given here; procedure, shortened: as §1
T2 sequence (whole entry): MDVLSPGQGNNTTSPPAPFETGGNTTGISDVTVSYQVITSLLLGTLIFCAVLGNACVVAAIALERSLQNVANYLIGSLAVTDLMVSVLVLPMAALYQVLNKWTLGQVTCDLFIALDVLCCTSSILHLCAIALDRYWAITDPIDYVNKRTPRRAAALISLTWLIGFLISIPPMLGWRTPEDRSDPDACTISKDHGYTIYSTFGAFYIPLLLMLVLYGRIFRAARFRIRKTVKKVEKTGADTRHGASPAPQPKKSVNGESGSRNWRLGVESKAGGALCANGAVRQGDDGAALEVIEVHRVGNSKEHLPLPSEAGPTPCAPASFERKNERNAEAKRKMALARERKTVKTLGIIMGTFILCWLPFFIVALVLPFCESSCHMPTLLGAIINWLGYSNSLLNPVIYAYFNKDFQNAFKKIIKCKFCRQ

[4] = target: 5-hydroxytryptamine receptor 2A (Homo sapiens, UniProt P28223); experiment: Displacement of [3H]-ketanserin from human 5-HT2A receptor by liquid scintillation counting method; conditions: for inhibition: concentration not given here; procedure, shortened: as §1
Chain of 5-hydroxytryptamine receptor 2A (P28223 whole entry): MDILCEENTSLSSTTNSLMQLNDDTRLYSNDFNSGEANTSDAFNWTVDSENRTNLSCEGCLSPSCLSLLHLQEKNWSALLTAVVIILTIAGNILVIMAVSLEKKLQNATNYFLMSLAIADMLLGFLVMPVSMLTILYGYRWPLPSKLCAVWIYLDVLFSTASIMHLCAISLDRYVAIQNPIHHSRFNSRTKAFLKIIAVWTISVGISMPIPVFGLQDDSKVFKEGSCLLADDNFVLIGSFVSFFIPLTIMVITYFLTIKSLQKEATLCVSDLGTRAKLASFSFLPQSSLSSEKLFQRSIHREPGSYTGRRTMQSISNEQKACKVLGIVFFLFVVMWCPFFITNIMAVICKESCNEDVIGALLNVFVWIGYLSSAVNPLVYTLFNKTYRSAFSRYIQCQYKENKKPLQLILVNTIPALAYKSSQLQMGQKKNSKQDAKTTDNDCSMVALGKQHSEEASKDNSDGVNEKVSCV

[5] = target: 5-hydroxytryptamine receptor 2B (Homo sapiens, UniProt P41595); experiment: Displacement of [3H]-LSD from human 5-HT2B receptor by liquid scintillation counting method; procedure, shortened: as §1
Chain of 5-hydroxytryptamine receptor 2B (P41595 whole entry): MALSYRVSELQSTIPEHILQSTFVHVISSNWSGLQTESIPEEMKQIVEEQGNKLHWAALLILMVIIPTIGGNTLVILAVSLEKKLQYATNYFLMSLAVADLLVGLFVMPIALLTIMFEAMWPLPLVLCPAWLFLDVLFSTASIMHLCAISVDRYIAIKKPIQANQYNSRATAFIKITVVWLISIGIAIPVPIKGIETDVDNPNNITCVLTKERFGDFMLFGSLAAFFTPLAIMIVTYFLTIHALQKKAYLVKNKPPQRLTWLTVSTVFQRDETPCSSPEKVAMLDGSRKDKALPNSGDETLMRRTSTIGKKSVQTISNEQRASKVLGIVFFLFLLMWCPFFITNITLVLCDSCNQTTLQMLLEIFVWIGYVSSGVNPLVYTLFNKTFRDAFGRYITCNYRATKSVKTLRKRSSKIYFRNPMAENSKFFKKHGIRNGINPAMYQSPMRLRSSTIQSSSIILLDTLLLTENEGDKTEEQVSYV

[6] = target: T3, 5-hydroxytryptamine receptor 2C (Homo sapiens, UniProt P28335); experiment: Displacement of [3H]-mesulergine from human 5-HT2C receptor by liquid scintillation counting method; conditions: for inhibition (INH): human; procedure, shortened: as §1
T3 sequence (P28335 whole entry): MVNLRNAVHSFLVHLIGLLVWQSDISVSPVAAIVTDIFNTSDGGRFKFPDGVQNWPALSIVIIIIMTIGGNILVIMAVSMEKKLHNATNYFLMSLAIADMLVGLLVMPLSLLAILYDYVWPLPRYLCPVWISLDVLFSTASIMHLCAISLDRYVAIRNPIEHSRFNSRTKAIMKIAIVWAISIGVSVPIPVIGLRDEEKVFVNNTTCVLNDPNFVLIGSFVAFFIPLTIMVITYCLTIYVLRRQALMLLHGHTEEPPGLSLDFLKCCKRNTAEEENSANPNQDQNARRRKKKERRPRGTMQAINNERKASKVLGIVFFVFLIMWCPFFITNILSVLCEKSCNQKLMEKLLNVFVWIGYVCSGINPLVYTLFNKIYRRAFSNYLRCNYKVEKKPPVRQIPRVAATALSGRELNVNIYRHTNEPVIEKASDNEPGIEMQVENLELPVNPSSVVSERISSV

[7] = target: Histamine H1 receptor (Homo sapiens, UniProt P35367); experiment: Displacement of [3H]-pyrilamine from human histamine H1 receptor by liquid scintillation counting method; procedure, shortened: as §1
Chain of Histamine H1 receptor (P35367 whole entry): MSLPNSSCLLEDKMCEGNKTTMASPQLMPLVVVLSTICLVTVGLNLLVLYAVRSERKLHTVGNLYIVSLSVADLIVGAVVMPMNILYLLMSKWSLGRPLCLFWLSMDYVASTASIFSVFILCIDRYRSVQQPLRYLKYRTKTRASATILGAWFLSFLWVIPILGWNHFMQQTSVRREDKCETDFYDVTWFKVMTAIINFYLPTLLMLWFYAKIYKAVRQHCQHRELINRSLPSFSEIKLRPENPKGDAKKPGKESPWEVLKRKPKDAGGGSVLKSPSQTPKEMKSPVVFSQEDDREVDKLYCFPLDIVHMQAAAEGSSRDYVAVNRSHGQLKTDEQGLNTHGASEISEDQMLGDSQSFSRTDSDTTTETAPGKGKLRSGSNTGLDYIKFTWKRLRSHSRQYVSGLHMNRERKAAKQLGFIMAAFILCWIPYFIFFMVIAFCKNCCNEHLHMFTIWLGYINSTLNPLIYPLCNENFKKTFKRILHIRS

[8] = target: D(3) dopamine receptor (Homo sapiens) (UniProt P35462); experiment: Displacement of [3H]-N-methylspiperone from human dopamine D3 receptor by liquid scintillation counting method; conditions: concentration not given here; procedure, shortened: as §1
Chain of D(3) dopamine receptor (Homo sapiens) (P35462 whole entry): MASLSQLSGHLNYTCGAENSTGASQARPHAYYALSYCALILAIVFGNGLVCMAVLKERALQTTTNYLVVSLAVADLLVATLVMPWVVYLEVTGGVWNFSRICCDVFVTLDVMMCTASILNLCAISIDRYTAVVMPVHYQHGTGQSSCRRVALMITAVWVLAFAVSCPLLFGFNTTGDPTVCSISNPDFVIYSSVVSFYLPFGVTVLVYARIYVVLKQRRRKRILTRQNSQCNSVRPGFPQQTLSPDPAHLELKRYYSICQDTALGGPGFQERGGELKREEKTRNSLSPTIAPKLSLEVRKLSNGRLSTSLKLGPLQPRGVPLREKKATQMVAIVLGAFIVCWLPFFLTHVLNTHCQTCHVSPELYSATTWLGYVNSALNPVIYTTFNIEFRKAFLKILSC

[9] = target: 5-hydroxytryptamine receptor 7 (Homo sapiens) (UniProt P34969); experiment: Displacement of [3H]-LSD from human 5-HT7 receptor by liquid scintillation counting method; conditions: concentration not given here; procedure, shortened: as §1
Chain of 5-hydroxytryptamine receptor 7 (Homo sapiens) (P34969 whole entry): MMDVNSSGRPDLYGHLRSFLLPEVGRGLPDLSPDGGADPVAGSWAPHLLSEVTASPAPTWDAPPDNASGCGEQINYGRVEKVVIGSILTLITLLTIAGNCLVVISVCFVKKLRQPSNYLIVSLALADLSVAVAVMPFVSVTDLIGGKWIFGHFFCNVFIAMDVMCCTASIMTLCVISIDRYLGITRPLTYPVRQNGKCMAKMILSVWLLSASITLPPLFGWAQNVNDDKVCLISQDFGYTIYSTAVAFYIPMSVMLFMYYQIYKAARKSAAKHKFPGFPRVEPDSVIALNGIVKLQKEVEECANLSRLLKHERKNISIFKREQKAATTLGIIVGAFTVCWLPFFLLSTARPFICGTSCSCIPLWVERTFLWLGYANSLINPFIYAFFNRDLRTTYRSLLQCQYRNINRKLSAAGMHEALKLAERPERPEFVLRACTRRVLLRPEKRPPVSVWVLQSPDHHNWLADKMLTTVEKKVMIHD

SMILES: c1ccc2c(c1)CCN(CCCc1nc3ccccc3s1)C2
- inhibition [1]: < 50%
- pKi [2]: 7.39

SMILES: Clc1ccc2sc(CCCCN3CCC4CCCCC4C3)nc2c1 (centres undefined)
- pKi [2]: 7.43

SMILES: Cl.Clc1ccc(C(=CCCN2CCc3ccccc3C2)c2ccc(Cl)cc2)cc1
- inhibition [1]: < 50%
- inhibition [3]: < 50%
- inhibition [4]: < 50%
- inhibition (INH) [5]: < 50%

SMILES: Cl.Cl.c1ccc2c(c1)CCN(CCCc1nc3ccccc3[nH]1)C2
- pKi [2]: 6.90
- pKi [4]: < 5.00
- inhibition (INH) [5]: < 50%
- pKi [6]: < 5.00

SMILES: O=C1c2ccc(Cl)cc2CC1CCN1CCc2ccccc2C1 (centres undefined)
- pKi [2]: 7.30

SMILES: O=C(CCCN1CCCc2ccccc2C1)c1ccc(Cl)cc1
- pKi [2]: 6.35

SMILES: CC1(C)CC(=O)N(CCCCN2Cc3ccccc3C2)C(=O)C1
- pKi [2]: < 5.00

SMILES: O=C1c2ccc(F)cc2CC1CCN1CCc2ccccc2C1 (centres undefined)
- pKi [2]: 6.60
- inhibition (INH) [6]: < 50%

SMILES: C1=C(CCN2CCc3ccccc3C2)CCc2ccccc21
- pKi [2]: 6.85

SMILES: COc1cc2c(cc1OC)CN(CCCCc1nc3cc(Cl)ccc3s1)CC2
- pKi [2]: 6.57

SMILES: O=C1Cc2cc(C(=O)CCCN3CCc4ccccc4C3)ccc2N1
- pKi [2]: 5.48
- inhibition (INH) [7]: < 50%

SMILES: C1=C(CCN2CCc3ccccc3C2)Cc2ccccc21
- inhibition [1]: < 50%
- pKi [2]: 6.71
- inhibition (INH) [6]: < 50%
- inhibition (INH) [7]: < 50%

SMILES: O=C1c2ccccc2CC1CCN1CCc2ccccc2C1 (centres undefined)
- pKi [2]: 5.96

SMILES: O=C(CCCN1CCc2ccccc2CC1)c1ccc(Cl)cc1
- pKi [2]: 7.09

SMILES: Clc1cccc2c1CN(CCCCc1nc3ccccc3s1)CC2
- pKi [2]: 6.89

SMILES: Cl.O=C(CCCN1CCCCc2ccccc21)c1ccc(Cl)cc1
- inhibition [8]: < 50%
- inhibition [1]: < 50%
- inhibition [3]: < 50%
- inhibition [4]: < 50%
- inhibition [9]: < 50%
- inhibition (INH) [5]: < 50%
- inhibition (INH) [6]: < 50%
- inhibition (INH) [7]: < 50%

SMILES: O=C(CCCN1CCCc2ccccc21)c1ccc(Cl)cc1
- inhibition [8]: < 50%
- inhibition [1]: < 50%
- inhibition [3]: < 50%
- inhibition [4]: < 50%
- inhibition [9]: < 50%
- inhibition (INH) [5]: < 50%
- inhibition (INH) [7]: < 50%

SMILES: CC1(C)CC(=O)N(CCCCN2CCc3ccccc3C2)C(=O)C1.Cl
- inhibition [1]: < 50%
- inhibition [3]: < 50%
- inhibition [4]: < 50%
- inhibition [9]: < 50%
- inhibition (INH) [5]: < 50%
- inhibition (INH) [6]: < 50%
- inhibition (INH) [7]: < 50%
